For 23 compounds, AC40 results are on record in PubChem BioAssay AID651775 (Broad Institute, 2012).

This assay concerns SK-MEL-5 TRPM1 promoter luciferase, 24 h. Put plainly: activators of MITF-driven TRPM1 promoter, dose response, cell-based, SK-MEL-5, luciferase, dry powder (AID 651775). The method in brief:
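Assay system: TRPM1 promoter-luciferase reporter stably expressed in SK-MEL-5 melanoma cells; Medium: DMEM without phenol red, 10% heat-inactivated FBS; Schedule: compound added day after seeding, 24 h exposure at 37 °C; Detection: SteadyGlo luminescence, read after 5 min at room temperature.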

Regarding `O=C(NCCc1cccs1)c1ccc(Cl)c(Cl)c1`, the AC40 is 615 nM.

In the case of `Cc1ccc(NC(=O)c2ccc3ccccc3n2)cc1S(=O)(=O)N(C)C`, the AC40 was 462 nM.

With `CC(=O)Nc1nnc(COc2ccc(Cl)cc2)s1`, the AC40 was 589 nM.

On to `c1ccc(-c2ccc(-c3cnc4n3CCCCC4)cc2)cc1`, for which the AC40 was 2290 nM.

In the case of `c1ccc(CSc2ccc(-c3ccc4c(c3)OCO4)nn2)cc1`, the AC40 was 974 nM.

Consider `CSc1nc2ccc(NC(=O)c3cccs3)cc2s1`, for which the AC40 is 465 nM.

`C/C(=N\OCc1ccc(C#N)cc1)c1ccc(S(=O)(=O)N(C)C)cc1`: the AC40 was 7800 nM.

For the compound `Cc1ccc(C(=O)Nc2cccc(O)c2)cc1S(=O)(=O)N1CCCCCC1`, the AC40 is 1010 nM.

On to `Cc1nn2c(-c3ccccc3)ccnc2c1-c1ccccc1`, for which the AC40 was 824 nM.

As to `C=CCNc1nc(-c2ccc(Cl)cc2)cs1`, the AC40 was 219 nM.

In the case of `O=C(Nc1cccc(F)c1)NC1CCCCCCC1`, the AC40 was 984 nM.

On to `c1ccc2c(Nc3nnc(-c4ccncc4)s3)cccc2c1`, for which the AC40 was 1130 nM.

In the case of `COc1ccc(C(=O)NCCn2ccc3ccccc32)cc1`, the AC40 was 531 nM.

On to `CCCN(CCC)c1ncnc2c1cnn2-c1ccc(OC)cc1`, for which the AC40 was 39 nM.

As for `COC(=O)C(C)N1C(=O)S/C(=C/c2cc(C)n(C(C)C)c2C)C1=O` (stereo not drawn), the AC40 was 541 nM.

With `COc1cccc(NC(=O)C(=O)NCCC2CCCCN2S(=O)(=O)c2cccs2)c1` (stereo not drawn), the AC40 was 2070 nM.

Regarding `CCN(CC)c1ccc(Nc2nc(-c3cccnc3)cs2)cc1`, the AC40 is 515 nM.

Take `COc1cc(/C=N/O)ccc1OCc1ccccc1Cl`: the AC40 is 180 nM.

With `O=C(Oc1ccc2ccccc2c1Cl)N1CCCCCC1`, the AC40 is 113 nM.

Consider `Fc1ccccc1COc1ccc(C(=S)N2CCCC2)cc1`, for which the AC40 is 1320 nM.

Turning to `Cc1cc2ncc(-c3ccc(Cl)cc3)c(N)n2n1`, the AC40 was 1770 nM.

With `COc1ccc(NC(=O)c2ccc3[nH]c(C)c(C)c3c2)cc1`, the AC40 was 1930 nM.

Turning to `CC(C)(C)C(=O)N1CCN(c2nc3ccccc3s2)CC1`, the AC40 is 912 nM.
